HIV Env fusion – inhibitors of HIV-1 Env-driven cell-cell fusion, primary screen, HeLa-JRFL effector, CEM21 target cells, luciferase. inhibition, % at 12.3 µM. 360,000 compounds, 1.1% hits. AID 651610, 2012;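 active = mean replicate inhibition score of at least 50 and every replicate individually at or above 50; inconclusive = only one of the two criteria met; inactive = mean below 50 and not all replicates reaching 50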;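 note: 0% = plate neutral controls and 100% = maraviroc near 300 nM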
PAX8 reporter – inhibitors of PAX8-driven TPO luciferase reporter, primary screen, RMG-I cells, single concentration; SteadyGlo, 24 h; inhibition, % at 12.6 µM; 360,000 compounds, 1.2% hits; AID 652154, 2013;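 active = mean replicate inhibition at least 60% with every replicate also reaching 60%; inconclusive = only one of the two criteria is met; inactive = mean below 60% and not all replicates reaching 60%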;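 note: luciferase light reporting Pax8 driven TPO promoter activity; plate controls were median of neutral control wells for no effect and mitoxantrone controls for full effect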
CFTR F508del cor – F508del CFTR correction, initial screen, CFBE line, single point | CFBE cells, YFP halide quenching; stimulated with forskolin plus potentiator P3; % fluorescence drop versus neutral controls | activity (quench increase), % at 7.58 µM | 350,000 compounds, 0.36% hits | AID 720511, 2013;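 active = mean added fluorescence quench of at least 8% versus neutral control, with both replicates also reaching 8%; inconclusive = only one of the mean or replicate conditions met; inactive = mean below 8% and not both replicates reaching 8%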;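 note: cells transiently co-express mutant CFTR-F508del with the halide-sensitive YFP; corrector assay measuring rescue of mutant channel to the surface after 24 h compound exposure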
EWS-Fli inh – EWS/Fli-driven NR0B1 reporter inhibitors, primary screen, A673 cells, NR0B1 luciferase, luminescence, MLPCN library; inhibition, % at 12.6 µM; viability-normalised; 350,000 compounds, 0.67% hits;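 active = mean inhibition of at least 50% after viability correction, with every replicate also passing that limit; inconclusive = mean reaches 50% but only one of two replicates passes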;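 note: firefly luciferase signal divided by Alamar Blue viability fluorescence both relative to DMSO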
FN deposit inh – inhibitors of fibronectin matrix deposition, primary screen, AH1F cells, Alexa488-fibronectin fluorescence, plate reader; inhibition, % at 12.6 µM; 350,000 compounds, 0.086% hits; AID 743247, 2014; AH1F fibroblasts, overnight;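 active = mean inhibition across replicates of 30% or more, regardless of how many single replicates reach that level; inconclusive = mean under 30% yet at least half of replicates reach 30%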;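 note: positive control wells lacked labelled fibronectin entirely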
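Schedule: 1 h cell adhesion before compound, then overnight fibronectin incubation; test system: AH1F fibroblast monolayer depositing Alexa488-labelled fibronectin into matrix; quantity: 10000 AH1F cells per well; probe or stimulus: fluorescent fibronectin at 24 nM final; signal: fluorescence, ex 485 nm, em 525 nm; evaluation: percent inhibition as loss of matrix-bound fibronectin fluorescence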
PGC1a acetyl inh – inhibitors of PGC1a acetylation signal, primary screen, cell-based, U2OS, AlphaScreen, inhibitor mode; AlphaScreen anti-acetyl-lysine; with virally co-expressed GCN5 acetyltransferase; inhibition, % at 15.6 µM; 350,000 compounds, 0.17% hits; AID 651687, 2012;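 active = every replicate shows inhibition of at least 40%; inconclusive = mean inhibition at least 40% but some replicate below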;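 note: 0% = neutral control wells and 100% = positive control wells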
DNA binding – DNA binders by acridine orange displacement, dose response, counter-screen for EWS/Fli inhibitor project, biochemical, fluorescence polarization, cherry-pick; shares compounds with EWS-Fli inh; 640 compounds, 2% hits; AC35, µM (doses to about 68 µM), inactives show at the top dose activity change, negative = DNA binding; AID 720586, 2013; salmon sperm DNA acridine orange fluorescence polarization;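 active = fitted curve reaches a 35% signal fall AC35 below twice the sample's top valid tested dose, actives reach about 48 µM in these data; inactive = the rest, including activity in the rising direction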;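 note: lower polarization ratio signals compound binding to DNA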
* = called active by the depositor; ? = inconclusive; . = no result given; [ ] = another dose, or the depositor's remark. A selection: hits, their analogues and other compounds. The true share with any hit is near 2.3%.

SMILES	HIV Env fusion	PAX8 reporter	CFTR F508del cor	EWS-Fli inh	FN deposit inh	PGC1a acetyl inh	DNA binding
CC(Oc1cccc(Br)c1)C(=O)NNC(=O)c1ccccn1 (stereo not drawn)	.	.	.	.	.	13	.
COc1ccc(C#Cc2cnc3c(c2)C(=O)N([C@H](C)CO)C[C@@H](C)[C@@H](CN(C)CC2CC2)O3)cc1	25[16.7 µM]	.	-2	-2	.	-7	.
C[C@@H]1CN([C@H](C)CO)C(=O)c2cc(C#Cc3ccccn3)cnc2O[C@H]1CN(C)Cc1ccncc1	-25[16.7 µM]	.	-1	-4	-9	0	.
CC(=O)NC(c1ccc(N(C)C)cc1)c1cc(Cl)c2cccnc2c1O (stereo not drawn)	45	85*	4	24	5	8	.
CCC(=O)Nc1ccc2c(c1)OC[C@@H](C)N(C(=O)c1cccnc1)C[C@H](C)[C@H](OC)CN(C)C2=O	.	6	-1	-13	-1	2	.
O=C(/C=C/c1cccc([N+](=O)[O-])c1)n1cnc2ccccc21	-80	19	2	65*	-3	-10	.
N#C[C@@H]1[C@H](c2ccc(C#Cc3ccccc3F)cc2)[C@@H](CO)N1C(=O)c1cccnc1	.	47	6	74*	7	-4	7%
O=C(NCC1CC1)[C@H]1[C@H](CO)[C@H]2Cn3c(ccc(-c4ccccc4)c3=O)[C@H]2N1Cc1cocn1	.	3	2	10	.	.	.
CN(CC(=O)Nc1cc(S(=O)(=O)N2CCCCCC2)ccc1Cl)Cc1ccc2c(c1)OCO2	40	19	-1	10	10	-10	.
C[C@H](CO)N1C[C@H](C)[C@H](CN(C)C(=O)Nc2cccc3ccccc23)Oc2ccc(NS(=O)(=O)c3ccc(Cl)cc3)cc2CC1=O	-1[16.7 µM]	.	-1	4	.	-2	.
CN1c2ccc(-c3ccc(C#N)cc3)cc2[C@H]2[C@H](CCN2S(=O)(=O)c2cccc(F)c2)[C@H]1CO	.	?	15*	60*	-10	16	-12%
Cc1ccc(/C=N/Nc2ccc3ccccc3n2)o1	-23	-4	0	53*	-5	.	-2%
COC(=O)C1=CN(c2ccc(OC)cc2)C(N)=C(C#N)C1c1ccccc1F (stereo not drawn)	0	18	-3	43	.	.	.
COc1ccc(S(=O)(=O)N2CCCc3nc(-c4ccc(F)cc4)ccc32)cc1	21	21	2	60*	7	.	4%
COc1ccc(-c2[nH]ncc2CN(C)CCN2CCOCC2)cc1F	-13	8	-1	6	.	-7	.
CC(=O)Nc1ccc(-n2nnnc2SCC(=O)NC2CCCC2)cc1	-12	0	1	.	5	-10	.
CCOc1cc(-c2cc(-c3ccc(C)cc3)nc(N)c2C#N)ccc1O	-47	39	.	.	17	-8	.
COc1cc(/C=N/NC(=O)c2csc3c2CCCC3)cc(OC)c1O	7	-6	.	85*	.	.	-7%
CC(=O)c1ccc(N(C(=O)Cn2nnc3ccccc32)C(C(=O)NCc2ccccc2)c2ccccn2)cc1 (stereo not drawn)	-6	-20	.	62*	.	4	-6%
Cc1noc(C)c1NC(=O)Nc1ccc2c(c1)C(=O)N([C@H](C)CO)C[C@@H](C)[C@H](CN(C)S(=O)(=O)c1c(C)noc1C)OCCCC[C@@H](C)O2	-16[16.7 µM]	-45	-2	-8	.	1	.
COc1cccc(S(=O)(=O)N2CCC3(CC2)CN[C@H](CO)c2[nH]c4cc(OC)ccc4c23)c1	.	.	-3	-3	.	0	.
CCC(=O)Nc1ccc2c(c1)OC[C@@H](C)N(C(=O)CC)C[C@H](C)[C@@H](OC)CN(C)C2=O	.	.	-1	2	-7	-7	.
C[C@H]1CN([C@@H](C)CO)C(=O)c2cc(C#CC3CC3)cnc2O[C@H]1CN(C)C(=O)C1CCCCC1	-5[16.7 µM]	.	-1	-4	.	-19	.
CCN1C(=O)[C@H]2[C@H]3CN=C(SCc4ccc(OC)cc4)N3[C@@](CC)(C(=O)OC)[C@H]2C1=O	-10	5	-2	-7	3	5	.
Cc1noc(C)c1COc1cccc(C(=O)Nc2ccccc2)c1	-1	-11	-2	-17	-10	-15	.
SMILES	HIV Env fusion	PAX8 reporter	CFTR F508del cor	EWS-Fli inh	FN deposit inh	PGC1a acetyl inh	DNA binding
O=C(c1cccc(S(=O)(=O)NCc2ccccc2)c1)N1CCN(c2ccccc2)CC1	15	30	-1	52*	-11	-3	-8%
CN(C)c1ccc(N=Nc2ccccc2Br)cc1	-153	-19	-1	53*	5	.	-5%
O=C(NCC(c1cccs1)N1CCOCC1)c1cc([N+](=O)[O-])cc([N+](=O)[O-])c1 (stereo not drawn)	13	33	.	-1	5	4	.
CC(C)(C)C(=O)Cn1ncc(Cl)c(Cl)c1=O	-173	57	2	75*	9	.	-4%
CCOC(=O)Cc1csc(NC(=S)NC(=O)c2ccc(C)cc2)n1	?	44	2	82*	4	.	0%
C[C@@H]1CN([C@H](C)CO)S(=O)(=O)c2ccc(C#CC3CC3)cc2O[C@@H]1CN(C)Cc1ccccc1F	37[16.7 µM]	.	-3	61*	-4	-32	-10%
Cc1ccc(Cl)cc1NC(=O)Cn1cc(C(F)(F)F)cc(Cl)c1=O	18	9	.	76*	.	2	4%
N#C[C@H]1[C@H](c2ccc(C#Cc3ccccc3F)cc2)[C@@H](CO)N1C(=O)C1CCOCC1	18[16.7 µM]	75*	-2	67*	-5	-7	-9%
COc1ccc2oc(C(=O)NCCc3ccccc3)c(C)c2c1	-7	15	1	69*	6	-36	-12%
CCCNC(=O)N1CC2(C1)[C@@H](c1ccccc1)[C@@H](CO)N2C(=O)C1CC1	.	-3	-1	4	.	5	.
CCCCc1c(Cc2ccccc2)ncn1CCc1ccccc1OC	58*	62*	6	55*	10	.	-13%
Cc1ccc(N2C(=O)N3[C@H](c4ccc(Br)cc4)[C@@H]4C(=O)N(C(C)(C)C)C(=O)[C@@H]4[C@]3(C)C2=O)cc1	23	6	3	-4	3	-16	.
COc1ccc(S(=O)(=O)Nc2ccc3c(c2)C(=O)N([C@@H](C)CO)C[C@H](C)[C@@H](CN(C)Cc2ccc(Oc4ccccc4)cc2)O3)cc1	63*[16.7 µM]	-4	2	11	.	5	.
Cc1cc(C)cc(OCC(=O)OCC(=O)Nc2cc(S(=O)(=O)N3CCOCC3)ccc2C)c1	4	-1	-1	66*	1	4	-12%

Bioassay records as filed in PubChem BioAssay.
